Screening data: PubChem BioAssay, Johns Hopkins Ion Channel Center
TRPC6 act: activates the mouse TRPC6 cation channel | HEK293-TRPC6 membrane potential dye fluorescence; hits give high values | B-score at 10 µM | hit rate 0.13% among 310,000 | AID 2550;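 active = B-score of the integrated fluorescence ratio above library mean plus 3 SD, and starting fluorescence ratio within library mean plus 5 SD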;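 note: higher score means more depolarization so channel activation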
TRPC4 inh: inhibitors of mouse TRPC4 channel. Q9QUQ5. HEK293 TRPC4beta/mu-opioid, DAMGO-evoked Fluo4 calcium flux; hits give low values. B-score at 10 µM. hit rate 0.39% among 300,000. AID 2247;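 active = B-score over 3 SD under the library average, no early fluorescence shift, positive overall ratio signal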
Target sequence (Q9QUQ5 whole entry, looked up): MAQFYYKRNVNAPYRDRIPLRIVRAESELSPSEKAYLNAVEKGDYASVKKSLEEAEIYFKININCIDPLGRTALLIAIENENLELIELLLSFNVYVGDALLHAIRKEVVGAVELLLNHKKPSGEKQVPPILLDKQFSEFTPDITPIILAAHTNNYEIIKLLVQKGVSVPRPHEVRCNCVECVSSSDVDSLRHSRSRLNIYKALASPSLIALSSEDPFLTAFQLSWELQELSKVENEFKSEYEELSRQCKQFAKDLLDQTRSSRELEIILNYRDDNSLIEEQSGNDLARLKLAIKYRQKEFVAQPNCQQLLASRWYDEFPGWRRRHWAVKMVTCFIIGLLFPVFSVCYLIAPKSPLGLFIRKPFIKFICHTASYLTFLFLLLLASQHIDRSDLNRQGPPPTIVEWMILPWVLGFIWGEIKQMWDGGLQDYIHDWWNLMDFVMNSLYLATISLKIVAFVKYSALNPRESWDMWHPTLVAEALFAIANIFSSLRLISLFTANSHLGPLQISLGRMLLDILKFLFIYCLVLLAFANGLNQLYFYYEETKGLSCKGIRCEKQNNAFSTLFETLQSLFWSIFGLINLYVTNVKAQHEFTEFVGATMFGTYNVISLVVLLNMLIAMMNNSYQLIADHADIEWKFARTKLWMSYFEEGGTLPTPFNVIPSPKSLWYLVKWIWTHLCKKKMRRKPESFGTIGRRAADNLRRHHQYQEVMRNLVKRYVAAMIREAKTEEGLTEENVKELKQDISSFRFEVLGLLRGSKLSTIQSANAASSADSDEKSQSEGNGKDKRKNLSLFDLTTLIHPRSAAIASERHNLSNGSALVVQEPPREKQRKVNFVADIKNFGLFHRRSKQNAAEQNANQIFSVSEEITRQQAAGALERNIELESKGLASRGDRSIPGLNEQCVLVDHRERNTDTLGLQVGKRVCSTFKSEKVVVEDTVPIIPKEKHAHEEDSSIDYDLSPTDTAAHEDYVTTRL
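Assay system – HEK293 line stably carrying TRPC4beta and mu-opioid receptor · Doses – single dose · Detection – Fluo4 calcium-dye fluorescence, kinetic read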
TRPC4 PAM: TRPC4 (mouse) allosteric potentiation; Q9QUQ5; HEK293 TRPC4beta/mu-opioid, DAMGO EC20, Fluo-4 Ca2+ flux; hits give high values; B-score at 10 µM; hit rate 0.42% among 310,000; AID 2227;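 active = B-score of calcium response area above 5 SD of library B-scores, with initial fluorescence ratio within 5 SD of library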;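 note: B-score of integrated fluorescence ratio over time as area under calcium response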
TRPC6 inh: blocks the mouse TRPC6 cation channel; Q61143; HEK293-TRPC6, membrane potential dye, ACh-evoked depolarization; hits give low values; B-score at 10 µM; hit rate 1.1% among 310,000; AID 2553;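 active = B-score under library mean minus 3 SD, initial fluorescence not abnormally high, positive integrated signal ratio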;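 note: B-score derived from integrated fluorescence ratio over the kinetic read; more negative B-score means stronger inhibition of depolarization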
TRPC4 act: opens the mouse TRPC4 cation channel. HEK293 TRPC4beta/mu-opioid, Fluo4 calcium fluorescence; hits give high values. Q9QUQ5. B-score at 10 µM. hit rate 0.49% among 310,000;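 active = B-score above 5 SD of library B-scores, and initial fluorescence ratio not above library mean plus 5 SD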;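 note: positive B-score marks a calcium rise read as TRPC4 activation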
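Assay system: HEK293 stable line with TRPC4beta plus mu-opioid receptor; schedule: 45 min room-temperature Fluo4 loading, 110 s read; technique: kinetic Fluo4 calcium fluorescence; evaluation: integrated baseline-normalised fluorescence ratio, converted to per-well B score; controls: buffer (low) and maximal DAMGO (high)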
TRPC4 sel inh 2: second selectivity test of TRPC6 inhibitors: effect on mouse TRPC4 | hit rate 42% among 920 | AID 2776 | HEK293 TRPC4/MOR, membrane potential dye fluorescence; channel activated by saturating DAMGO dose | inhibition, % at 10 µM | shares compounds with TRPC6 inh;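 active = compounds whose fluorescence signal differed from control wells by over 3 SD, either direction, in both duplicate plates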
TRPC4 spec: tests whether TRPC6 inhibitors also affect mouse TRPC4; hit rate 61% among 920; HEK293 TRPC4/mu-opioid, membrane potential fluorescence; shares compounds with TRPC6 inh; activity change, negative = inhibition, % at 10 µM;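 active = rise or fall in signal beyond 3 SD of buffer-only wells in both replicate plates, either sign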;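 note: integrated kinetic ratio of fluorescence range over baseline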
HEK293 MPD ctr 2-1: second counter-screen for TRPC6 inhibitors: parental HEK293 cells; shares compounds with TRPC6 inh; AID 2779; hit rate 31% among 920; parental HEK293 membrane potential dye fluorescence; maximal acetylcholine challenge after compound addition; signal change vs control, % at 10 µM;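 active = membrane potential signal moving either way by over 3 SD of the maximum-effect control, in both duplicate plates, meaning non-specific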
HEK293 MPD ctr-1: parental HEK293 nonspecific activity of TRPC6 inhibitors; shares compounds with TRPC6 inh; parental HEK293 membrane potential dye fluorescence; membrane potential signal change, % at 10 µM; hit rate 60% among 920; AID 2780;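 active = membrane potential signal shifting up or down by more than 3 SD of buffer-only wells, on both duplicate plates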
HEK293 MPD ctr-2: checks TRPC6 modulator effects in parental HEK293 cells; shares compounds with TRPC6 inh; membrane potential dye fluorescence; membrane potential signal change, % at 10 µM; hit rate 51% among 2,400; AID 488924;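 active = membrane potential signal moves up or down beyond 5 SD from buffer-only wells, on both duplicate plates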
HEK293 MPD ctr 2-2: second check of TRPC6 modulator effects in parental HEK293 cells; shares compounds with TRPC6 inh; membrane potential dye fluorescence; after compound, maximal acetylcholine stimulation; inhibition, % at 10 µM; hit rate 14% among 2,400; AID 488926;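 active = membrane potential signal drops by more than 5 SD from the mean control signal, in both duplicate plates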;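 note: plate controls were acetylcholine ECmax control wells for no effect and buffer only wells for full effect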
TRPC4 ctr mod: tests whether TRPC6 modulators also affect mouse TRPC4. hit rate 69% among 2,400. HEK293 TRPC4/mu-opioid, membrane potential fluorescence. shares compounds with TRPC6 inh. percent change from control (negative = decrease, positive = increase), % at 10 µM;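 active = membrane potential signal moved up or down beyond 5 SD of buffer control wells, in both duplicate plates, actives on both sides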;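 note: plate controls were assay buffer wells for no effect and DAMGO maximal-effect wells for full effect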
TRPC4 ctr inh 2: mouse TRPC4 off-target activity of TRPC6 modulators, second screen | shares compounds with TRPC6 inh | HEK293 TRPC4/mu-opioid, membrane potential dye fluorescence; stimulated with maximal-effect DAMGO | inhibition, % at 10 µM | hit rate 55% among 2,400;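 active = drop in membrane potential signal beyond 5 SD of the control wells in both duplicate plates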;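 note: TRPC4 counter screen for TRPC6 hits run under conditions tuned for TRPC6 not TRPC4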
TRPC6 inh conf: mouse TRPC6 inhibitor confirmation; shares compounds with TRPC6 inh; inhibition, % at 10 µM; HEK293-TRPC6, membrane potential dye, ACh-evoked depolarization; hit rate 43% among 3,300; AID 488960;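 active = fluorescence ratio falls more than 5 SD below the full-stimulation control mean, in both duplicate runs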;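 note: integrated fluorescence ratio of peak minus minimum over baseline after agonist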
TRPC6 act confirm: confirmation of mouse TRPC6 activators; shares compounds with TRPC6 inh; HEK293-TRPC6 membrane potential dye fluorescence, FDSS; activation, % at 10 µM; hit rate 11% among 2,800; AID 488961;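 active = ratio signal rise beyond 5 SD above unstimulated control wells' mean, seen in both duplicate runs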;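 note: plate controls were buffer EC0 wells for no effect and acetylcholine ECmax response for full effect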
* marks the source's active call; other numbers are inactive results; i = inactive; x = not tested or not shown. Shown are actives, neighbours in structure and some others; about 2.3% of the full set was active somewhere.

SMILES	TRPC6 act	TRPC4 inh	TRPC4 PAM	TRPC6 inh	TRPC4 act	HEK293 MPD ctr-2	HEK293 MPD ctr 2-2	TRPC4 ctr mod	TRPC4 ctr inh 2	TRPC6 inh conf	TRPC6 act confirm	others
CCOC(=O)c1cnc2ccc(OC)cc2c1NCc1ccccc1	i	i	i	i	i	x	x	x	x	x	x
O=C(O)c1ccc(N=N/C(=N\Nc2ccc(C(=O)O)cc2)c2ccccc2)cc1	i	i	i	i	i	x	x	x	x	x	x
COc1ccc(CN2CCN(CCC(C)C)C(CCO)C2)cc1Cn1cncn1 (stereo unspecified)	i	i	i	i	i	x	x	x	x	x	x
c1ccc2c(N3CCCCCC3)nc(-c3ccncc3)nc2c1	i	i	i	i	i	x	x	x	x	x	x
N#Cc1c(NCCN)nc(-c2ccco2)c2c1CCCC2	i	i	i	-8.56*	i	-258.5%*	89.0%*	-46.0%*	75.0%*	76.5%*	i
Cc1ccc(S[C@@H](CCN2CC[C@H](C(C)(C)C)CCC2=O)c2ccccc2)cc1	i	i	i	i	i	x	x	x	x	x	x
CC(=O)NN1C(=O)/C(=C\c2ccccc2)SC1=S	i	i	i	i	i	x	x	x	x	x	x
Cc1cc(C)n2nc(C(=O)N/N=C/c3ccccc3Cl)nc2n1	i	i	i	i	i	x	x	x	x	x	x
CCCCCCn1c2c(c(=N)c3c1CCC3)CCC2	i	i	i	-8.46*	i	x	x	x	x	77.6%*	i	TRPC4 sel inh 2=69.0%*;TRPC4 spec=-25.4%*;HEK293 MPD ctr 2-1=-12.0%*;HEK293 MPD ctr-1=-452.0%*
COCCn1c(SCC(=O)N2CCCCC2)nc2c(c1=O)SC(C)C2 (stereo unspecified)	i	i	i	i	i	x	x	x	x	x	x
COc1ccc(S(=O)(=O)N2CCCCCC2)cc1NC(=O)Cc1ccccc1	i	i	i	-8.86*	i	i	i	i	i	i	i
O=C(CN1CCOc2ccccc21)N1CCN(c2cccc(Cl)c2)CC1	i	i	i	-5.48*	i	i	i	i	36.0%*	i	i
OC(COc1ccccc1F)CN1CCC(Cc2ccccc2)CC1 (stereo unspecified)	i	i	i	-5.06*	i	155.0%*	i	25.0%*	44.0%*	i	x
Clc1cccc(-c2nc(NCCCN3CCOCC3)c3ccccc3n2)c1	i	i	i	i	i	x	x	x	x	x	x
COCCCN(Cc1ccco1)C(=O)Cn1ncc2c([nH]c3ccccc32)c1=O	i	i	i	i	i	x	x	x	x	x	x
CC(C)CCn1c(=O)c2sccc2n2c(CCCC(=O)N3CCN(c4ccccn4)CC3)nnc12	i	i	i	i	i	x	x	x	x	x	x
c1ccc(-n2ncc3c(N4CCC5(CC4)OCCO5)ncnc32)cc1	i	i	i	-7.69*	i	x	x	x	x	i	i	TRPC4 sel inh 2=i;TRPC4 spec=i;HEK293 MPD ctr 2-1=220.5%*;HEK293 MPD ctr-1=i
COc1ccccc1C(c1c(O)nc(SC)[nH]c1=O)c1c(O)nc(SC)[nH]c1=O	i	i	i	i	i	x	x	x	x	x	x
N=c1sccn1CC(=O)Nc1ccccc1Oc1ccccc1	i	-6*	i	-5.07*	i	i	i	i	75.5%*	i	i
CC(C)(C)Nc1c2ccccc2nc2ccccc12	i	i	i	-8.9*	i	-201.5%*	i	-34.0%*	87.0%*	53.0%*	i
CCOC(=O)N1CCN(Cc2nc(-c3ccc(Cl)cc3)no2)CC1	i	i	i	-8.88*	i	x	x	x	x	i	x	TRPC4 sel inh 2=i;TRPC4 spec=i;HEK293 MPD ctr 2-1=i;HEK293 MPD ctr-1=i
CCOc1ccc(Cl)cc1/C=N/NC(N)=O	i	i	i	i	i	x	x	x	x	x	x
C=CCn1c(=N)n(CC(=O)c2ccc(Cl)cc2)c2ccccc21	i	i	i	-5.87*	i	i	i	35.5%*	93.0%*	57.5%*	x
CCN(CC)CCCNc1oc(-c2cccc(Cl)c2)nc1C#N	i	i	i	-6.1*	i	i	i	i	34.0%*	53.5%*	i
C=CCn1c(SCC(=O)Nc2ccc(Br)cc2)nc(O)c(CC)c1=O	i	i	i	i	i	x	x	x	x	x	x
SMILES	TRPC6 act	TRPC4 inh	TRPC4 PAM	TRPC6 inh	TRPC4 act	HEK293 MPD ctr-2	HEK293 MPD ctr 2-2	TRPC4 ctr mod	TRPC4 ctr inh 2	TRPC6 inh conf	TRPC6 act confirm	others
CN(C)CCCNC1CS(=O)(=O)CC1O (stereo unspecified)	i	i	i	-7.2*	i	x	x	x	x	i	i	TRPC4 sel inh 2=i;TRPC4 spec=i;HEK293 MPD ctr 2-1=i;HEK293 MPD ctr-1=i
Cc1nc(CN2CCN(Cc3nc(C(c4ccccc4)c4ccccc4)no3)CC2)cs1	i	i	i	-6.36*	i	101.0%*	i	10.5%*	i	48.5%*	x
O=C(N/N=C/c1ccc2c(c1)OCO2)C1COc2ccccc2O1 (stereo unspecified)	i	i	i	i	i	x	x	x	x	x	x
O=C(/C=C/c1ccc2c(c1)OCO2)Nc1c(C(=O)O)[nH]c2ccccc12	14.5*	i	i	i	i	i	i	16.0%*	i	i	54.0%*
COc1ccc(/C=C/C(=O)NCc2ccccn2)cc1OC	i	i	i	i	i	x	x	x	x	x	x
CCCCCCCCCn1c2c(c(=N)c3c1CCC3)CCC2	i	i	i	-6.32*	i	-169.0%*	i	-21.0%*	36.0%*	i	i
N#Cc1cc(Sc2ccccn2)c([N+](=O)[O-])cc1C#N	i	i	i	-8.28*	i	x	x	x	x	75.0%*	i	TRPC4 sel inh 2=i;TRPC4 spec=-20.8%*;HEK293 MPD ctr 2-1=-78.0%*;HEK293 MPD ctr-1=-319.5%*
